# Screening data deposited in PubChem by The Scripps Research Institute Molecular Screening Center.
# TCR-CD3 inh: human TCR-CD3 binding inhibition | TAMRA-labeled TCR probe fluorescence, biochemical | inhibition, % at 9.4 µM | 360,000 compounds, 0.37% hits;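 note: recombinant mutant TCR 2C K166C tagged with TAMRA read by polarization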
# PRMT1 inh: PRMT1 (human) inhibition, primary screen; Q99873; recombinant PRMT1, activity-based probe fluorescence polarization; inhibition, % at 2.79 µM; 370,000 compounds, 1.3% hits; AID 652257;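 active = inhibition above about 21% made by adding two undisclosed values, limit read from the data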
# HTRA1 inh: blocks human HTRA1 serine peptidase | Q92743 | recombinant HTRA1, FP-rhodamine activity-based probe, fluorescence polarization | inhibition, % at 5.96 µM | 340,000 compounds, 0.5% hits | AID 504803; in the data active = inhibition above about 36%
# ABHD4 inh: ABHD4 (mouse) inhibition, primary FP screen. Q8VD66. purified mABHD4, FP-Rh probe fluorescence polarization. inhibition, % at 8.92 µM. 370,000 compounds, 0.54% hits;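 active = inhibition exceeding the mean over every tested compound plus 3 SD, cut at about 30% in these data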
#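 Assay system: Wild-type mouse ABHD4 protein | Medium: HEPES pH 7.0 buffer, 150 mM NaCl, 0.01% Pluronic F-127 | Incubation: Enzyme–compound pre-incubation 45 min, then probe 60 min, both 25 °C | Technique: Fluorescence polarization with parallel and perpendicular emission, 525/598 nm | Evaluation: % inhibition of FP-Rh probe binding versus controls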
# SIAE primary: human SIAE inhibition, primary screen; Q9HAT2; SIAE FP-Rh probe binding, fluorescence polarization; inhibition, % at 9.66 µM; 370,000 compounds, 0.69% hits;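 active = inhibition above a cutoff: mean of compounds within the control limits plus 3 SD of those, cut at about 17% in these data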
# Target sequence (Q9HAT2 whole entry, looked up): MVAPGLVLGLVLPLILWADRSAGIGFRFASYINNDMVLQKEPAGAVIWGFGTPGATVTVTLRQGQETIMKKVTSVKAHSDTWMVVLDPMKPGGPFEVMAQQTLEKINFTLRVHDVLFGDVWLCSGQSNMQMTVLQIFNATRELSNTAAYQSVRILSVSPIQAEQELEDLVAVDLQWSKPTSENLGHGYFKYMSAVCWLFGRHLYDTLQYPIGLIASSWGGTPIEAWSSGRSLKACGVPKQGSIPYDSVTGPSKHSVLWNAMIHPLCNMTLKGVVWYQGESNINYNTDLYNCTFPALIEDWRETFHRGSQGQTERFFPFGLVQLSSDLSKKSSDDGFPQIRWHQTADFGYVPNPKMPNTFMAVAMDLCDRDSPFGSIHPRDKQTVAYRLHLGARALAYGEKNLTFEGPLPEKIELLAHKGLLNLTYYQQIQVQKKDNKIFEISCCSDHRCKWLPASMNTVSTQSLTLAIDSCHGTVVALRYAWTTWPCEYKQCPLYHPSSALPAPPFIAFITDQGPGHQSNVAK
# HTRA1 conf: confirmation of human HTRA1 inhibitors; shares compounds with HTRA1 inh; recombinant HTRA1, FP-rhodamine activity-based probe, fluorescence polarization; inhibition, % at 5.96 µM; 1,600 compounds, 66% hits;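 active = mean inhibition over three repeats above a set limit taken from the earlier primary screen, cut at about 37% in these data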;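 note: inhibitors block probe binding so polarization drops and inhibition rises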
# BSA probe FL: interferes with TAMRA-BSA probe, flagging TCR-CD3 hits; inhibition, % at 9.4 µM; 1,200 compounds, 10% hits; TAMRA-labeled BSA probe fluorescence counterscreen; shares compounds with TCR-CD3 inh; AID 652035; in the data active = inhibition above about 23%
# TCR-CD3 conf: TCR-CD3 interaction inhibition, confirmation. TAMRA-labeled TCR probe fluorescence binding assay. inhibition, % at 9.4 µM. 1,200 compounds, 48% hits. shares compounds with TCR-CD3 inh
# PRMT1 confirm: confirmation of human PRMT1 inhibitors | AID 687036 | 3,300 compounds, 42% hits | inhibition, % at 2.79 µM | recombinant His-PRMT1, activity-based probe fluorescence polarization | shares compounds with PRMT1 inh;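 active = mean inhibition across replicates above the hit cutoff derived for the earlier primary screen, cut at about 22% in these data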
# ABHD4 confirm: ABHD4 (mouse) inhibition, FP confirmation; shares compounds with ABHD4 inh; purified mABHD4, FP-Rh probe fluorescence polarization; inhibition, % at 8.92 µM; 1,800 compounds, 55% hits;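 active = mean inhibition across replicates above the hit cutoff set in the primary screen, cut at about 30% in these data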
# Hits are given with their value; - = inactive; . = no result given; + = active, no number. This is a sample that favours compounds with a hit; in the whole collection about 2.5% have one here. Cut-off read from the data, not from the text of the source, unless noted: active = inhibition above about 19%; inactive = the rest.
SMILES,TCR-CD3 inh,PRMT1 inh,HTRA1 inh,ABHD4 inh,SIAE primary,HTRA1 conf,ABHD4 confirm,others
Nc1[nH]n(-c2ccccc2)c(=O)c1N=Nc1ccccc1,-,-,-,-,-,.,.,
Cc1cccc(NC(=S)NCCc2ccccc2)c1C,-,-,-,-,-,.,.,
O=C1CC(N(O)c2ccccc2)C(=O)N1c1ccc(Cl)c(Cl)c1 (stereo unspecified),23.7,-,60.0,46.2,-,-,88.6,BSA probe FL=-;TCR-CD3 conf=-
COc1cccc(OC)c1NC(=O)OC1CCC12CCC(c1ccccc1)CC2 (stereo unspecified),.,-,.,-,-,.,.,
Cc1ccc(S(=O)(=O)/N=C2\C=C(Nc3cccc(C(=O)O)c3)C(=O)c3ccccc32)c(C)c1,-,-,58,47,-,63,101,
O=C(CSc1nnnn1-c1ccc(F)cc1)c1ccc(O)c(O)c1,-,-,41,30,-,53,-,
Cc1cccc(Nc2nc(-c3ccc(O)c(O)c3)cs2)n1,-,-,60,34,-,59,57,
COCCn1c(=O)sc2ccccc2c1=O,-,-,-,-,-,.,.,
S=C(Nc1ccccc1Cl)Nc1ccc(Cl)cc1Cl,-,-,-,-,-,.,.,
Nc1c(C(=O)Nc2ccccc2F)sc2nc(-c3cccnc3)ccc12,-,-,-,-,-,.,.,
CC(C)C[C@H]1COc2cc(Br)ccc2S(=O)(=O)N1Cc1cn(CCC2OCCO2)nn1,.,-,.,-,-,.,.,
Cc1cccnc1Nc1nc(-c2ccc(O)c(O)c2)cs1,-,-,81,35,-,70,43,
Cc1cccc(NC(=O)n2ccc3ccc(-c4ccc5cc[nH]c5c4)cc32)c1,.,-,.,-,-,.,.,
N#CC1=C2N=C(N)c3c(sc4c3CCCCC4)N2C2=C(C(=O)CCC2)C1c1ccccc1 (stereo unspecified),-,-,40,32,-,-,-,
N#Cc1ccc(/C=C2\CC3(OC(=O)c4ccccc4)CCCN2C3)cc1 (stereo unspecified),.,-,.,-,-,.,.,
N#C/C(=C\C1=C(N2CCOCC2)C(=C\c2ccc(Cl)cc2)/CC1)C(=O)Nc1ccccc1F,-,-,-,-,-,.,.,
O=C(Nc1nc2ccccc2[nH]1)C1CC1,-,-,-,-,-,.,.,
Cc1cccc(NC(=O)NCc2ccc3c(c2)cc(C)n3C)c1,34,-,40,42,-,-,-,BSA probe FL=-;TCR-CD3 conf=-
CCOC(=O)C1(C)C=C(Nc2ccc(O)cc2)C(=O)N1c1ccc(O)cc1 (stereo unspecified),40,33,55,76,-,-,-,BSA probe FL=-;TCR-CD3 conf=-
Cn1nnnc1SCC1=C(C(=O)O)N2C(=O)[C@@H](NC(=O)[C@H](O)c3ccccc3)[C@H]2SC1,.,.,-,.,.,.,.,
CCCC1CCC2(CC1)CCC2OC(=S)Nc1cccc(C(F)(F)F)c1 (stereo unspecified),.,-,.,-,-,.,.,
O=[N+]([O-])c1cc(/C=N\Nc2nc(-c3ccccc3)cs2)ccc1O,-,-,47,42,-,50,61,
COc1ccc2c(c1)CCCN2C(=O)C1CCCN(S(=O)(=O)c2c(C(C)C)cc(C(C)C)cc2C(C)C)C1 (stereo unspecified),.,-,.,-,-,.,.,
COc1ccc(S[C@]2(C(=O)N3CCN(C(C)=O)CC3)CC(=O)N(C(=O)/C=C/c3ccccc3)[C@@H]2c2ccc(OC)cc2)cc1,.,-,.,-,-,.,.,
CNCc1ccccc1Sc1ccc(O)c(O)c1,-,65.7,62.4,35.4,-,57.0,50.4,
SMILES,TCR-CD3 inh,PRMT1 inh,HTRA1 inh,ABHD4 inh,SIAE primary,HTRA1 conf,ABHD4 confirm,others
CCOC(=O)c1ccc2c(c1)C1C=CCC1C(C(=O)OCC)N2 (stereo unspecified),-,22.7,44.0,35.5,-,54.4,45.0,
O=C(O)c1cc(O)c2c(c1)[C@H]([C@H]1c3cc(C(=O)O)cc(O)c3C(=O)c3c(O[C@@H]4O[C@H](CO)[C@@H](O)[C@H](O)[C@H]4O)cccc31)c1cccc(OC3O[C@H](CO)[C@@H](O)[C@H](O)[C@H]3O)c1C2=O (stereo partly specified),137,37,40,60,74,-,-,BSA probe FL=-;TCR-CD3 conf=135;PRMT1 confirm=-
O=c1c(-c2ccc([N+](=O)[O-])cc2)coc2c(O)c(O)ccc12,-,38,66,42,-,68,-,
O=C(Nc1ccc(OC(F)(F)F)cc1)Nc1c(-c2ccc(C(F)(F)F)cc2)nc2ncccn12,.,-,.,-,-,.,.,
Cc1ccc(NS(=O)(=O)c2cccc(C(=O)NNC(=O)c3ccco3)c2)c(C)c1,-,-,-,-,-,.,.,
O=[N+]([O-])c1cc2no[n+]([O-])c2cc1N1CCCCC1,-,-,77,55,-,-,51,
COc1ccc(N(C)S(=O)(=O)c2cccc(C(=O)OC(C(=O)Nc3cc(C)cc(C)c3)c3ccccc3)c2)cc1 (stereo unspecified),-,-,-,-,-,.,.,
Cc1cc2ccccc2n1CCNC(=O)Cc1ccccc1,-,-,-,-,-,.,.,
Cc1cc2cc(CN(Cc3ccc4c(c3)OCO4)C(=O)c3ccco3)c(=O)[nH]c2cc1C,.,.,-,.,.,.,.,
Cc1cccc(NC(=S)NCc2ccc3c(c2)cc(C)n3C)c1C,-,-,50,30,-,-,-,
Cc1ccc(C)c(/C=C/C(=O)c2ccccc(=O)c2O)c1,-,-,54,38,-,59,-,
CCN(CC)c1ccc(N=C2C(=O)Nc3ccccc32)cc1,-,30,63,46,-,44,51,
CCN(CC)c1ccc(N=Cc2c(C)[nH]c3ccccc23)cc1,-,-,50,36,-,-,30,
CCCCCCNC(=O)C1CSCCS(=O)(=O)N1Cc1ccc(F)cc1 (stereo unspecified),.,-,.,-,-,.,.,
CC(C)(C)c1ccc(C#C[C@@H]2C=C[C@H]3OC(=O)CC/C=C/CCC(=O)OC[C@H]3O2)cc1,-,-,.,-,-,.,.,
CCCCCCSc1cccc(-c2nc3ccc(C)cn3c2NC2CCCCC2)c1,-,-,-,-,-,.,.,
O=C(OC12CCCN(C1)/C(=C/c1cccc(Cl)c1)C2)c1ccc(F)cc1 (stereo unspecified),.,-,.,-,-,.,.,
Oc1ccc(-c2csc(Nc3ccccn3)n2)cc1O,-,-,64,31,-,80,40,
O=C(O)c1ccc(/C=N/NC(=O)c2cc3ccccc3cc2O)cc1,-,-,42,31,-,-,-,
CN1C(=O)CC(C(=O)O)SC1=Nc1ccc(F)cc1 (stereo unspecified),-,-,-,-,-,.,.,
Cc1noc(C)c1S(=O)(=O)N1CCCc2nc(-c3ccc(Br)cc3)ccc21,-,-,.,-,-,.,.,
